# Source: ChEMBL document CHEMBL1139823, “Rational design of conformationally restricted quinazolinone inhibitors of poly(ADP-ribose)polymerase” (Bioorg Med Chem Lett, 2007)
# Experiments:
# [1] = biological target: Poly [ADP-ribose] polymerase 1 (Homo sapiens, UniProt P09874); test: Inhibition of human PARP1
# [2] = Drug level in mouse brain at 32 mg/kg, po after 0.5 hr; assay type: ADME, organism-based; parameters: dose 32 mg/kg, route oral; settings: read-out: Drug uptake
# Outline: (§1)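 Mice dosed orally at 32 mg/kg (n = 2). Compound levels in brain (µg/g tissue) and plasma (µg/mL) measured by ex vivo assay at 0.5 and 2.0 h after dosing.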
# [3] = Drug level in mouse brain at 32 mg/kg, po after 2.0 hrs; assay type: ADME, organism-based; parameters: dose 32 mg/kg, route oral; settings: read-out: Drug uptake; outline: as §1
# [4] = Drug level in mouse plasma at 32 mg/kg, po after 0.5 hr; assay type: ADME, organism-based; parameters: dose 32 mg/kg, route oral; outline: as §1
# [5] = Drug level in mouse plasma at 32 mg/kg, po after 2.0 hrs; assay type: ADME, organism-based; parameters: dose 32 mg/kg, route oral; outline: as §1
# [6] = Metabolic stability assessed as Intrinsic clearance in mouse liver microsomes after 60 mins
# [7] = Metabolic stability assessed as Intrinsic clearance in human liver microsomes after 60 mins
# Poly [ADP-ribose] polymerase 1, sequence (P09874 whole entry): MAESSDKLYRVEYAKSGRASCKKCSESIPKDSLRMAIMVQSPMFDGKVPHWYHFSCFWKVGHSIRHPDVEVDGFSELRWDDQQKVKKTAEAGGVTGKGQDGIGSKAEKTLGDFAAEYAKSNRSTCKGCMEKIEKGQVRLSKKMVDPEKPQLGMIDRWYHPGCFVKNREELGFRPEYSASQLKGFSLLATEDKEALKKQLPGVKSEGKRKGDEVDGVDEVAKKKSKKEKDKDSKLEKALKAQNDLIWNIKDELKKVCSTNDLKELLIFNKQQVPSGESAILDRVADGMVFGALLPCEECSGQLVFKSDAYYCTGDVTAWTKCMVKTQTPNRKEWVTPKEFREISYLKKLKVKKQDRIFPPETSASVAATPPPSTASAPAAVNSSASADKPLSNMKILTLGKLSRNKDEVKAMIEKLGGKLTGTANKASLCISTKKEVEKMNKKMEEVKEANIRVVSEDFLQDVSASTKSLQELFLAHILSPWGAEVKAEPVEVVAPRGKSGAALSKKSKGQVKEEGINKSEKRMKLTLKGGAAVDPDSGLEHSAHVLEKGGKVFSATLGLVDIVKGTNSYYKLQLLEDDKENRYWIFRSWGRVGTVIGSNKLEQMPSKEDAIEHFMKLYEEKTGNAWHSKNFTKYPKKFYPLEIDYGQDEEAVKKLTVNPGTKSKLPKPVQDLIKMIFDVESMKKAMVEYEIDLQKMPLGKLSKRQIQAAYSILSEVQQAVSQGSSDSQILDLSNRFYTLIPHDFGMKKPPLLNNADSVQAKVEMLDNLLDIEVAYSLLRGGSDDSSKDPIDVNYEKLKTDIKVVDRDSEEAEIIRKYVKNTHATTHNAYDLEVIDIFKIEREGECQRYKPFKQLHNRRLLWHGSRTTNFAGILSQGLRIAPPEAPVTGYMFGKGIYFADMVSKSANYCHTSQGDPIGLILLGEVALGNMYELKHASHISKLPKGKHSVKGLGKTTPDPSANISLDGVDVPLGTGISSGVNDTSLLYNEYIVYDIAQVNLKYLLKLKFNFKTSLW
compound,measurement,setting,value
O=c1[nH]c(CCCN2CC=C(c3ccc(Cl)cc3)CC2)nc2ccccc12,IC50,[1],8.9 nM
O=c1[nH]c(C2=CC(N3CCN(c4ccc(Cl)cc4)CC3)CC2)nc2ccccc12 (configuration not stated),IC50,[1],25 nM
same,concentration at 0.5 h,[2],1300 ng/g
same,concentration at 2 h,[3],2200 ng/g
same,concentration at 0.5 h,[4],> 20100 ng/mL
same,concentration at 2 h,[5],> 20400 ng/mL
Cc1cccc2c(=O)[nH]c(C3=CC(N4CCN(c5ccc(Cl)cc5)CC4)CC3)nc12 (configuration not stated),IC50,[1],12 nM
O=c1[nH]c(CCCN2CCC(c3ccccc3)CC2)nc2c(Cl)cccc12,IC50,[1],103 nM
same,concentration at 0.5 h,[2],11600 ng/g
same,concentration at 2 h,[3],3900 ng/g
same,concentration at 0.5 h,[4],12500 ng/mL
same,concentration at 2 h,[5],9400 ng/mL
O=c1[nH]c(CCCN2CC=C(c3ccc(F)cc3)CC2)nc2c(Cl)cccc12,concentration at 0.5 h,[2],8400 ng/g
same,concentration at 2 h,[3],2800 ng/g
same,concentration at 0.5 h,[4],1900 ng/mL
same,concentration at 2 h,[5],1200 ng/mL
same,CLint scaled at 1 h,[6],3910 mL/min/kg
Cc1cccc2c(=O)[nH]c(C3=CC(N4CC=C(c5ccc(F)cc5)CC4)CC3)nc12 (configuration not stated),IC50,[1],25 nM
O=c1[nH]c(C2=C[C@H](N3CCC(c4ccc(F)cc4)CC3)CC2)nc2c(Cl)cccc12,IC50,[1],257 nM
O=c1[nH]c(C2=C[C@H](N3CC=C(c4ccccc4)CC3)CC2)nc2c(Cl)cccc12,IC50,[1],286 nM
O=c1[nH]c(C2=CC(N3CC=C(c4ccccc4)CC3)CCC2)nc2ccccc12 (configuration not stated),IC50,[1],160 nM
O=c1[nH]c(C2CCC(N3CCC(c4ccccc4)CC3)C2)nc2ccccc12 (stereo in doubt; cis),IC50,[1],435 nM
O=c1[nH]c(C2=CC(N3CCN(c4ccc(F)cc4)CC3)CC2)nc2c(Cl)cccc12 (configuration not stated),IC50,[1],25 nM
O=c1[nH]c(C2=C[C@@H](N3CC=C(c4ccccc4)CC3)CC2)nc2c(Cl)cccc12,IC50,[1],15 nM
same,concentration at 0.5 h,[2],2000 ng/g
same,concentration at 2 h,[3],3000 ng/g
same,concentration at 0.5 h,[4],17100 ng/mL
same,concentration at 2 h,[5],18100 ng/mL
O=c1[nH]c(C2CCCC(N3CC=C(c4ccccc4)CC3)C2)nc2ccccc12 (racemic),IC50,[1],1800 nM
O=c1[nH]c(C2=CC(N3CC=C(c4ccc(F)cc4)CC3)CC2)nc2c(Cl)cccc12 (configuration not stated),IC50,[1],36 nM
same,concentration at 0.5 h,[2],400 ng/g
same,concentration at 2 h,[3],900 ng/g
same,concentration at 0.5 h,[4],15200 ng/mL
same,concentration at 2 h,[5],17700 ng/mL
same,CLint scaled at 1 h,[6],1330 mL/min/kg
same,CLint scaled at 1 h,[7],54 mL/min/kg
O=c1[nH]c(N2CC(N3CC=C(c4ccccc4)CC3)C2)nc2ccccc12,IC50,[1],504 nM
O=c1[nH]c(CCCN2CCC(c3ccc(F)cc3)CC2)nc2c(Cl)cccc12,IC50,[1],47 nM
Cc1cccc2c(=O)[nH]c(CCCN3CC=C(c4ccc(F)cc4)CC3)nc12,IC50,[1],8 nM
O=c1[nH]c(C2=CC(N3CC=C(c4ccccc4)CC3)CC2)nc2ccccc12 (racemic),IC50,[1],16 nM
O=c1[nH]c(N2CCC(N3CC=C(c4ccccc4)CC3)C2)nc2ccccc12 (configuration not stated),IC50,[1],300 nM
Cc1cccc2c(=O)[nH]c(C3=CC(N4CCC(c5ccc(F)cc5)CC4)CC3)nc12 (configuration not stated),IC50,[1],30 nM
O=c1[nH]c(C2=C[C@@H](N3CCC(c4ccc(F)cc4)CC3)CC2)nc2c(Cl)cccc12,IC50,[1],35 nM
same,concentration at 0.5 h,[2],6700 ng/g
same,concentration at 2 h,[3],12500 ng/g
same,concentration at 0.5 h,[4],13600 ng/mL
same,concentration at 2 h,[5],11300 ng/mL
same,CLint scaled at 1 h,[6],686 mL/min/kg
same,CLint scaled at 1 h,[7],17 mL/min/kg
O=c1[nH]c(C2=C[C@@H](N3CCC(c4ccccc4)CC3)CC2)nc2c(Cl)cccc12,IC50,[1],8.7 nM
same,concentration at 0.5 h,[2],19800 ng/g
same,concentration at 2 h,[3],18100 ng/g
same,concentration at 0.5 h,[4],8700 ng/mL
same,concentration at 2 h,[5],4400 ng/mL
same,CLint scaled at 1 h,[6],1160 mL/min/kg
same,CLint scaled at 1 h,[7],22 mL/min/kg
O=c1[nH]c(C2CCC(N3CCC(c4ccccc4)CC3)C2)nc2ccccc12 (stereo in doubt; trans),IC50,[1],555 nM
O=c1[nH]c([C@H]2CC[C@H](N3CC=C(c4ccccc4)CC3)CC2)nc2ccccc12,IC50,[1],8400 nM
O=c1[nH]c(CCCN2CC=C(c3ccccc3)CC2)nc2c(Cl)cccc12,concentration at 0.5 h,[2],8000 ng/g
same,concentration at 2 h,[3],8400 ng/g
same,concentration at 0.5 h,[4],1300 ng/mL
same,concentration at 2 h,[5],1200 ng/mL
O=c1[nH]c([C@H]2CC[C@@H](N3CC=C(c4ccccc4)CC3)CC2)nc2ccccc12,IC50,[1],1600 nM
O=c1[nH]c(CCCN2CC=C(c3ccc(F)cc3)CC2)nc2ccccc12,IC50,[1],16 nM
Cc1cccc2c(=O)[nH]c(C3=CC(N4CCC(c5ccc(Cl)cc5)CC4)CC3)nc12 (configuration not stated),IC50,[1],46 nM
O=c1[nH]c(C2=CC(N3CC=C(c4ccc(F)cc4)CC3)CC2)nc2ccccc12 (configuration not stated),IC50,[1],18 nM
Cc1cccc2c(=O)[nH]c(CCCN3CC=C(c4ccc(Cl)cc4)CC3)nc12,IC50,[1],16 nM
